Columns and labels:
Rattus norvegicus [1] = experiment: Antiinflammatory efficacy is measured by the percent inhibition of paw volume during the 3 week adjuvant arthritis test at 0.02 mM/kg (8.80 mg); format: functional
Method in brief: (§1)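 Male Sprague-Dawley rats (200–230 g) were used in groups of eight. Each received 0.1 mL of 0.6% M. butyricum in heavy mineral oil into the plantar tissue of one hind paw. Daily oral gavage in 1% gum tragacanth or corn oil-water emulsion began on the injection day and ran 21 days. Total hind paw volume was measured by mercury displacement, and inhibition was taken versus vehicle-treated adjuvant controls.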

Rattus norvegicus [2] = experiment: Antiinflammatory efficacy is measured by the percent inhibition of paw volume during the 3 week adjuvant arthritis test at 0.005 mM/kg (2.20 mg); format: functional; method in brief: as §1
Rattus norvegicus [3] = experiment: Antiinflammatory efficacy is measured by the weight gain in rats during the 3 week adjuvant arthritis test at 0.005 mM/kg (2.20 mg); format: functional
Method in brief: (§2)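 Rats were adjuvant-injected (M. butyricum in mineral oil, one hind paw) or given a mineral-oil placebo. They were dosed by gavage daily for 21 days from the injection day, with vehicle only for both control groups, then weighed at the end. Weight gain % = (treated − adjuvant control)/(negative control − adjuvant control) × 100.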

Rattus norvegicus [4] = experiment: The mean increase in paw volume was compared between drug treated groups and placebo to calculate the percent inhibition in rats at 0.02 mmol/kg by carrageenan Edema Assay; 40-49; format: functional
Rattus norvegicus [5] = experiment: Ulcerogenicity was measured in intestine during the 3 week adjuvant arthritis test, no of animals with ulcers out of 4 animals tested at 0.08 mM/kg (35.2 mg) was reported; format: functional
Method in brief: (§3)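 In the 21-day adjuvant arthritis model, male Sprague-Dawley rats (200–230 g) received an M. butyricum mineral-oil suspension into one hind paw. They were dosed daily by gavage from the day of injection. At the end of the study the rats were killed, and the small intestines were examined for ulcers. Results are given as the number of ulcerated animals over the number tested.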

Rattus norvegicus [6] = experiment: Ulcerogenicity was measured in stomach during the 3 week adjuvant arthritis test, no of animals with ulcers out of 4 animals tested at 0.08 mM/kg (35.2 mg) was reported; format: functional
Method in brief: (§4)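 Male Sprague-Dawley rats (200–230 g) were injected in the plantar tissue of one hind paw with 0.1 mL of 0.6% M. butyricum suspension in heavy mineral oil. Daily oral gavage began on the day of adjuvant injection and ran for the 21 days, with drug suspended in 1% gum tragacanth or a corn oil-water emulsion. At the end the rats were sacrificed and the small intestine and stomach were examined for ulcers. Results are given as animals with ulcers/animals tested.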

Rattus norvegicus [7] = experiment: Ulcerogenicity was measured in intestine during the 3 week adjuvant arthritis test, no of animals with ulcers out of animals tested at 0.32 mM/kg (141 mg) was reported; toxic; format: functional, organism-based; method in brief: as §4
Rattus norvegicus [8] = experiment: The percent inhibition was calculated from the average differences in hind paw volume between the adjuvant injected controls and the adjuvant-injected medicated rats at 0.08 mmol/kg; 80-89; format: functional
Rattus norvegicus [9] = experiment: Antiinflammatory efficacy is measured by the weight gain in rats during the 3 week adjuvant arthritis test at 0.16 mM/kg (70.4 mg); format: functional
Method in brief: (§5)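 Male Sprague-Dawley rats (200–230 g), eight per group, received 0.1 mL of 0.6% M. butyricum in heavy mineral oil (negative controls: mineral oil) into one hind-paw plantar tissue. Daily gavage in 1% gum tragacanth or corn oil-water emulsion began on the injection day, for 21 days. Weight gain is expressed as (treated − adjuvant control)/(negative control − adjuvant control) × 100.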

Rattus norvegicus [10] = experiment: Ulcerogenicity was measured in stomach during the 3 week adjuvant arthritis test, no of animals with ulcers out of 4 animals tested at 0.16 mM/kg (70.4 mg) was reported; format: functional; method in brief: as §4
Rattus norvegicus [11] = experiment: Antiinflammatory efficacy is measured by the weight gain in rats during the 3 week adjuvant arthritis test at 0.02 mM/kg (8.80 mg); format: functional; method in brief: as §2
Rattus norvegicus [12] = experiment: Antiinflammatory efficacy is measured by the weight gain in rats during the 3 week adjuvant arthritis test at 0.08 mM/kg (35.2 mg); format: functional; method in brief: as §2
Rattus norvegicus [13] = species: Rattus norvegicus; experiment: Compound was evaluated for highest non-ulcerogenic dose (less than 50% ulcer incidence); format: functional; conditions: read-out: ED50
Method in brief: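 Taken from the 21-day adjuvant arthritis test in male Sprague-Dawley rats dosed orally each day from the day of adjuvant injection. Small intestines and stomachs were examined for ulceration at the end. The value is the highest dose giving less than 50% ulcer incidence.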

Rattus norvegicus [14] = experiment: Antiinflammatory efficacy is measured by the percent inhibition of paw volume during the 3 week adjuvant arthritis test at 0.08 mM/kg (35.2 mg); format: functional; method in brief: as §1
Rattus norvegicus [15] = experiment: Ulcerogenicity was measured in intestine during the 3 week adjuvant arthritis test, no of animals with ulcers out of 4 animals tested at 0.16 mM/kg (70.4 mg) was reported; format: functional; method in brief: as §3
Rattus norvegicus [16] = experiment: The mean increase in paw volume was compared between drug treated groups and placebo to calculate the percent inhibition in rats at 0.08 mmol/kg by carrageenan Edema Assay; 40-49; format: functional
Rattus norvegicus [17] = experiment: Antiinflammatory efficacy is measured by the weight gain in rats during the 3 week adjuvant arthritis test at 0.08 mM/kg (24.6 mg); format: functional; method in brief: as §2
Rattus norvegicus [18] = experiment: Antiinflammatory efficacy is measured by the weight gain in rats during the 3 week adjuvant arthritis test at 0.50 mM/kg (154 mg); format: functional; method in brief: as §5
Rattus norvegicus [19] = experiment: Ulcerogenicity was measured in intestine during the 3 week adjuvant arthritis test, no of animals with ulcers out of 55 animals tested at 0.50 mM/kg (154 mg) was reported; format: functional; method in brief: as §3
Rattus norvegicus [20] = experiment: Ulcerogenicity was measured in stomach during the 3 week adjuvant arthritis test, no of animals with ulcers out of 55 animals tested at 0.50 mM/kg (154 mg) was reported; format: functional; method in brief: as §4
Rattus norvegicus [21] = experiment: Ulcerogenicity was measured in intestine during the 3 week adjuvant arthritis test, no of animals with ulcers out of 8 animals tested at 0.41 mM/kg (126 mg) was reported; format: functional; method in brief: as §4
Rattus norvegicus [22] = experiment: The percent inhibition was calculated from the average differences in hind paw volume between the adjuvant injected controls and the adjuvant-injected medicated rats at 0.08 mmol/kg; 60-69; format: functional; conditions: Rattus norvegicus
Rattus norvegicus [23] = experiment: Antiinflammatory efficacy is measured by the percent inhibition of paw volume during the 3 week adjuvant arthritis test at 0.08 mM/kg (24.6 mg); format: functional; method in brief: as §1
Rattus norvegicus [24] = experiment: Ulcerogenicity was measured in intestine during the 3 week adjuvant arthritis test, no of animals with ulcers out of 72 animals tested at 0.08 mM/kg (24.6 mg) was reported; format: functional; method in brief: as §3
Rattus norvegicus [25] = experiment: Ulcerogenicity was measured in stomach during the 3 week adjuvant arthritis test, no of animals with ulcers out of 8 animals tested at 0.41 mM/kg (126 mg) was reported; format: functional; method in brief: as §4
Rattus norvegicus [26] = experiment: Ulcerogenicity was measured in stomach during the 3 week adjuvant arthritis test, no of animals with ulcers out of 72 animals tested at 0.08 mM/kg (24.6 mg) was reported; format: functional; method in brief: as §4
Rattus norvegicus [27] = experiment: The percent inhibition was calculated from the average differences in hind paw volume between the adjuvant injected controls and the adjuvant-injected medicated rats at 0.08 mmol/kg; 70-79; format: functional
Rattus norvegicus [28] = experiment: The mean increase in paw volume was compared between drug treated groups and placebo to calculate the percent inhibition in rats at 0.08 mmol/kg by carrageenan Edema Assay; 60-69; format: functional
Rattus norvegicus [29] = experiment: Antiinflammatory efficacy is measured by the percent inhibition of paw volume during the 3 week adjuvant arthritis test at 0.005 mM/kg (2.03 mg); format: functional; method in brief: as §1
Rattus norvegicus [30] = experiment: Ulcerogenicity was measured in stomach during the 3 week adjuvant arthritis test, no of animals with ulcers out of 3 animals tested at 0.32 mM/kg (130 mg) was reported; format: functional; method in brief: as §4
Rattus norvegicus [31] = experiment: The mean increase in paw volume was compared between drug treated groups and placebo to calculate the percent inhibition in rats at 0.02 mmol/kg by carrageenan Edema Assay; 50-59; format: functional
Rattus norvegicus [32] = experiment: Antiinflammatory efficacy is measured by the weight gain in rats during the 3 week adjuvant arthritis test at 0.005 mM/kg (2.03 mg); format: functional; method in brief: as §2
Rattus norvegicus [33] = experiment: Ulcerogenicity was measured in stomach during the 3 week adjuvant arthritis test, no of animals with ulcers out of 8 animals tested at 0.08 mM/kg (32.4 mg) was reported; format: functional; method in brief: as §4
Rattus norvegicus [34] = experiment: Antiinflammatory efficacy is measured by the weight gain in rats during the 3 week adjuvant arthritis test at 0.02 mM/kg (8.11 mg); format: functional; method in brief: as §2
Rattus norvegicus [35] = experiment: Antiinflammatory efficacy is measured by the percent inhibition of paw volume during the 3 week adjuvant arthritis test at 0.08 mM/kg (32.24 mg); format: functional; method in brief: as §1
Rattus norvegicus [36] = experiment: Ulcerogenicity was measured in intestine during the 3 week adjuvant arthritis test, no of animals with ulcers out of 8 animals tested at 0.08 mM/kg (32.4 mg) was reported; format: functional; method in brief: as §3
Rattus norvegicus [37] = experiment: Potency relative to phenylbutazone at 0.02 […]; format: functional
Rattus norvegicus [38] = experiment: The percent inhibition was calculated from the average differences in hind paw volume between the adjuvant injected controls and the adjuvant-injected medicated rats at 0.08 mmol/kg; 90-99; format: functional
Rattus norvegicus [39] = experiment: Antiinflammatory efficacy is measured by the percent inhibition of paw volume during the 3 week adjuvant arthritis test at 0.02 mM/kg (8.11 mg); format: functional; method in brief: as §1
Rattus norvegicus [40] = experiment: Ulcerogenicity was measured in intestine during the 3 week adjuvant arthritis test, no of animals with ulcers out of 3 animals tested at 0.32 mM/kg (130 mg) was reported; format: functional; method in brief: as §3
Rattus norvegicus [41] = experiment: Antiinflammatory efficacy is measured by the weight gain in rats during the 3 week adjuvant arthritis test at 0.08 mM/kg (32.24 mg); format: functional; method in brief: as §2

Compound: CC(CN1CCCCC1CC1CCCCC1)c1cccc(C(O)c2ccc(Cl)cc2)c1 (stereo not drawn)
- Inhibition (Rattus norvegicus [1]): 70%
- Inhibition (Rattus norvegicus [2]): 64%
- Weight gain (Rattus norvegicus [3]): 40%
- inhibition in vivo at 20 µmol/kg (Rattus norvegicus [4]): 40%
- Ulcerogenic index (Rattus norvegicus [5]): 1
- Ulcerogenic index (Rattus norvegicus [6]): 0
- Ulcerogenic index (Rattus norvegicus [7]): Toxic
- inhibition in vivo at 80 µmol/kg (Rattus norvegicus [8]): 80%
- Weight gain (Rattus norvegicus [9]): 84%
- Ulcerogenic index (Rattus norvegicus [10]): 0
- Weight gain (Rattus norvegicus [11]): 69%
- Weight gain (Rattus norvegicus [12]): 87%
- highest non-ulcerogenic dose (Rattus norvegicus [13]): 1 µmol/kg
- Inhibition (Rattus norvegicus [14]): 88%
- Ulcerogenic index (Rattus norvegicus [15]): 3

Compound: CCCCC1C(=O)N(c2ccccc2)N(c2ccccc2)C1=O [PHENYLBUTAZONE]
- inhibition in vivo at 80 µmol/kg (Rattus norvegicus [16]): 40%
- Weight gain (Rattus norvegicus [17]): 21%
- Weight gain (Rattus norvegicus [18]): 41%
- Ulcerogenic index (Rattus norvegicus [19]): 36
- Ulcerogenic index (Rattus norvegicus [20]): 17
- Ulcerogenic index (Rattus norvegicus [21]): 2
- inhibition in vivo at 80 µmol/kg (Rattus norvegicus [22]): 60%
- Inhibition (Rattus norvegicus [23]): 66%
- Ulcerogenic index (Rattus norvegicus [24]): 11
- Ulcerogenic index (Rattus norvegicus [25]): 3
- Ulcerogenic index (Rattus norvegicus [26]): 14
- highest non-ulcerogenic dose (Rattus norvegicus [13]): 40 µmol/kg

Compound: CC1CN(CC(C)c2cccc(C(=O)c3ccccc3)c2)CC(C)O1 (stereo not drawn)
- inhibition in vivo at 80 µmol/kg (Rattus norvegicus [27]): 70%
- inhibition in vivo at 80 µmol/kg (Rattus norvegicus [28]): 60%

Compound: CC(CN1CCCCC1CC1CCCCC1)c1cccc(C(O)c2ccccc2)c1 (stereo not drawn)
- Inhibition (Rattus norvegicus [29]): 37%
- Ulcerogenic index (Rattus norvegicus [30]): 1
- inhibition in vivo at 20 µmol/kg (Rattus norvegicus [31]): 30%
- Weight gain (Rattus norvegicus [32]): 13%
- Ulcerogenic index (Rattus norvegicus [33]): 1
- Weight gain (Rattus norvegicus [34]): 36%
- Inhibition (Rattus norvegicus [35]): 110%
- Ulcerogenic index (Rattus norvegicus [36]): 1
- Relative potency (Rattus norvegicus [37]): 8.6%
- highest non-ulcerogenic dose (Rattus norvegicus [13]): 8 µmol/kg
- inhibition in vivo at 80 µmol/kg (Rattus norvegicus [38]): 90%
- Inhibition (Rattus norvegicus [39]): 82%
- Ulcerogenic index (Rattus norvegicus [40]): 3
- Weight gain (Rattus norvegicus [41]): 67%

Reference: ChEMBL document CHEMBL1122782, “Bulky amine analogues of ketoprofen: potent antiinflammatory agents” (J Med Chem, 1984)
